In ChEMBL document CHEMBL4393677, “Comparative analysis of pyrimidine substituted aminoacyl-sulfamoyl nucleosides as potential inhibitors targeting class I aminoacyl-tRNA synthetases” (Eur J Med Chem, 2019):
The source made the active and inactive calls. No cut-off for these calls is given here.

How the values were obtained:
Leucine--tRNA ligase = Leucine--tRNA ligase (Escherichia coli (strain K12), UniProt P07813); test: Inhibition of purified Escherichia coli BL21 (DE3) leuRS incubated for 10 mins in presence of 14C-labeled leucine by radiolabel transfer assay; conditions: read-out: Ki(app)
Chain of Leucine--tRNA ligase (P07813 whole entry): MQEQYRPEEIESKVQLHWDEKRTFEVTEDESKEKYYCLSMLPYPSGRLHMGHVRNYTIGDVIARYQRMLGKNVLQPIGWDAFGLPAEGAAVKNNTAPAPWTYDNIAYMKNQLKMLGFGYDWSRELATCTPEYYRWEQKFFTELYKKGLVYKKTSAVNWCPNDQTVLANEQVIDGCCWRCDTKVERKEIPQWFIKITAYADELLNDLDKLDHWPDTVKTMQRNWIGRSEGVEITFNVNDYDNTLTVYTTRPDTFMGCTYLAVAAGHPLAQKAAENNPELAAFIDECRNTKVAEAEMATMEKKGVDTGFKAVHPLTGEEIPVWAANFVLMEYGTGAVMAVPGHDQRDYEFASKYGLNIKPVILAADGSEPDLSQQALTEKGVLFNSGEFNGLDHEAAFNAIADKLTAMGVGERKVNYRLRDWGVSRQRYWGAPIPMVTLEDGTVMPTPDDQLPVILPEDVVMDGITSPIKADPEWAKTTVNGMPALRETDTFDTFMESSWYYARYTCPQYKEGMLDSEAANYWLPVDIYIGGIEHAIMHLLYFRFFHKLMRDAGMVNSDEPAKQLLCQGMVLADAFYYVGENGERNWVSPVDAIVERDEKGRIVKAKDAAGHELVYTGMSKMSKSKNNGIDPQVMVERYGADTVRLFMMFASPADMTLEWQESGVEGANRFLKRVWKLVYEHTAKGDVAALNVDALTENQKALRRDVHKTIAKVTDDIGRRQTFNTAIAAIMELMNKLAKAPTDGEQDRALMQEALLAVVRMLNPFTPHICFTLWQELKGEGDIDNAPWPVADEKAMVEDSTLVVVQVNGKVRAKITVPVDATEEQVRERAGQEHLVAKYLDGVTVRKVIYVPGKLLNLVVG

Tyrosine--tRNA ligase = biological target: T1, Tyrosine--tRNA ligase (Escherichia coli (strain K12), UniProt P0AGJ9); test: Inhibition of purified Escherichia coli BL21 (DE3) tyrRS incubated for 10 mins in presence of 14C-labeled tyrosine by radiolabel transfer assay; conditions: read-out: Ki(app)
T1 sequence (P0AGJ9 whole entry): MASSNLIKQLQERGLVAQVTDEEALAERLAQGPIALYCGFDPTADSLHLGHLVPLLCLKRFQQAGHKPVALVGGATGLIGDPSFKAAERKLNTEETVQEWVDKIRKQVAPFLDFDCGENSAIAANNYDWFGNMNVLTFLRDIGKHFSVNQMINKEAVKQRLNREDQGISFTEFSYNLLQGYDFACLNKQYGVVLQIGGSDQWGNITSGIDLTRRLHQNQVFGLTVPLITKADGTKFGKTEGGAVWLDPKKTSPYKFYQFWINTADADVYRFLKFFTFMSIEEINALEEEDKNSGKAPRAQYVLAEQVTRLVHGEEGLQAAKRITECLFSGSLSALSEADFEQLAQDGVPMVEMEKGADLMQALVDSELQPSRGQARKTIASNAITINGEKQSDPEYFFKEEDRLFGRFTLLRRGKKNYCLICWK

[1] = biological target: T2, Tyrosine--tRNA ligase (Escherichia coli (strain K12)) (UniProt P0AGJ9); test: Inhibition of tyrRS in Escherichia coli NCIB 8743 S30 extract assessed as aminoacylation at 250 nM incubated for 5 mins in presence of 14C-labeled tyrosine by liquid scintillation counting method relative to control; parameters: scale not given: the % may be the effect or the level left
T2 sequence (whole entry): T1 sequence (P0AGJ9 whole entry)
Method in brief: (§1)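 S30 extract from cells grown in LB at 37 °C to OD600 1.2, sonicated, twice clarified; diluted 10-fold. Inhibitor (5 µM stock) preincubated 5 min with extract, then aminoacylation at 37 °C with 30 mM Tris pH 8.0, 1 mM DTT, 5 g/L tRNA, 3 mM ATP, 30 mM KCl, 8 mM MgCl₂, ¹⁴C-Ile 15 µM or ¹⁴C-Tyr 9.66 µM; quenched at 1 min, TCA filters counted. Activity relative to no-inhibitor extract; mean of three.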

[2] = biological target: Isoleucine--tRNA ligase (Escherichia coli K-12) (UniProt P00956); test: Inhibition of ileRS in Escherichia coli BL21 (DE3) pLysS S30 extract over expressing RimI incubated for 5 to 60 mins in presence of 14C-labeled isoleucine and acetyl-CoA by liquid scintillation counting method
Chain of Isoleucine--tRNA ligase (Escherichia coli K-12) (P00956 whole entry): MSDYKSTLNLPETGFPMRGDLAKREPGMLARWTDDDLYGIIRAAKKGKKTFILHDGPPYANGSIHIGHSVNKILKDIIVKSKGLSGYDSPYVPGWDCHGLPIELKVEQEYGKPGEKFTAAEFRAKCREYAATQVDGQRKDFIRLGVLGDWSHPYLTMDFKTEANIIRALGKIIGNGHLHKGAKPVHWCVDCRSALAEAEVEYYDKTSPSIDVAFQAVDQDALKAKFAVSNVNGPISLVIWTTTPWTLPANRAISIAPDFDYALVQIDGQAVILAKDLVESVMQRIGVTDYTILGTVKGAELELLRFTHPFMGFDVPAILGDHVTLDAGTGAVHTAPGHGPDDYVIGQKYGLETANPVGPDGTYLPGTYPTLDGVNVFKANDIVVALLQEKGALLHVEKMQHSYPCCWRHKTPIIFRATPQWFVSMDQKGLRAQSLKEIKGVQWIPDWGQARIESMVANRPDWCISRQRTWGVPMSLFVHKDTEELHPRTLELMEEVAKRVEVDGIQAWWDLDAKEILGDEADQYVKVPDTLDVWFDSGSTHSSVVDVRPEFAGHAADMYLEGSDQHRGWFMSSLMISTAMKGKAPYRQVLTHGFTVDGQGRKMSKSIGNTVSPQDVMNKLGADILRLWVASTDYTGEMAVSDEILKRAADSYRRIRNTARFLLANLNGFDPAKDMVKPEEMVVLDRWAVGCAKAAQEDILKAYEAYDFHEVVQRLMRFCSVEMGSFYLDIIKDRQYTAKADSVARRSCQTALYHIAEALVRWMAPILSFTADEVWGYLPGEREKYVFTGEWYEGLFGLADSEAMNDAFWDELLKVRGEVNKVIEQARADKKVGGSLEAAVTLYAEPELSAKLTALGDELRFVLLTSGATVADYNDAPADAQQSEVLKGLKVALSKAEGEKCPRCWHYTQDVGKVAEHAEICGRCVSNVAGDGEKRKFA

[3] = biological target: T2, Tyrosine--tRNA ligase (Escherichia coli (strain K12)); test: Inhibition of tyrRS in Escherichia coli BL21 (DE3) pLysS S30 extract over expressing RimI incubated for 5 to 60 mins in presence of 14C-labeled tyrosine by liquid scintillation counting method
[4] = biological target: Isoleucine--tRNA ligase (Escherichia coli K-12) (UniProt P00956); test: Inhibition of ileRS in Escherichia coli BL21 (DE3) pLysS S30 extract over expressing SUMO incubated for 5 to 60 mins in presence of 14C-labeled isoleucine and acetyl-CoA by liquid scintillation counting method
[5] = biological target: T2, Tyrosine--tRNA ligase (Escherichia coli (strain K12)); test: Inhibition of tyrRS in Escherichia coli BL21 (DE3) pLysS S30 extract over expressing SUMO incubated for 5 to 60 mins in presence of 14C-labeled tyrosine by liquid scintillation counting method
[6] = biological target: T2, Tyrosine--tRNA ligase (Escherichia coli (strain K12)); test: Inhibition of tyrRS in Escherichia coli BL21 (DE3) pLysS S30 extract over expressing YhhY incubated for 5 to 60 mins in presence of 14C-labeled tyrosine by liquid scintillation counting method
[7] = biological target: T2, Tyrosine--tRNA ligase (Escherichia coli (strain K12)); test: Inhibition of tyrRS in Escherichia coli BL21 (DE3) pLysS S30 extract over expressing RimL incubated for 5 to 60 mins in presence of 14C-labeled tyrosine by liquid scintillation counting method relative to control
[8] = biological target: Isoleucine--tRNA ligase (Escherichia coli K-12) (UniProt P00956); test: Inhibition of ileRS in Escherichia coli BL21 (DE3) pLysS S30 extract over expressing RimL incubated for 5 to 60 mins in presence of 14C-labeled isoleucine and acetyl-CoA by liquid scintillation counting method
Isoleucine--tRNA ligase = Isoleucine--tRNA ligase (Escherichia coli K-12, UniProt P00956); test: Inhibition of purified Escherichia coli BL21 (DE3) ileRS incubated for 10 mins in presence of 14C-labeled isoleucine by radiolabel transfer assay; conditions: read-out: Ki(app)
Chain of Isoleucine--tRNA ligase (P00956 whole entry): as above

[9] = biological target: Isoleucine--tRNA ligase (Escherichia coli K-12) (UniProt P00956); test: Inhibition of ileRS in Escherichia coli NCIB 8743 S30 extract assessed as aminoacylation at 250 nM incubated for 5 mins in presence of 14C-labeled isoleucine by liquid scintillation counting method relative to control; parameters: scale not given: the % may be the effect or the level left; method in brief: as §1
[10] = Stability of compound in Escherichia coli NCIB 8743 S30 extract assessed as compound degradation incubated for 1 hr n presence of 14C-labeled isoleucine and acetyl-CoA by liquid scintillation counting method; assay type: ADME, subcellular
Method in brief: (§2)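 Inhibitor (5 μM stock) incubated at 37 °C up to 48 h with S30 extract (1:3), or with extract plus acetyl-CoA (10 mM stock) (1:1:3). Aliquots at set times added to aminoacylation mix (30 mM Tris pH 8.0, 1 mM DTT, tRNA, 3 mM ATP, 30 mM KCl, 8 mM MgCl₂, 10 μM ¹⁴C-isoleucine) at 37 °C; quenched after 1 min, ileRS activity by scintillation counting.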

[11] = Stability of compound in Escherichia coli NCIB 8743 S30 extract assessed as compound degradation incubated for 48 hr in presence of 14C-labeled isoleucine and acetyl-CoA by liquid scintillation counting method; assay type: ADME, subcellular; method in brief: as §2
[12] = Stability of compound in Escherichia coli NCIB 8743 S30 extract assessed as compound degradation at 0.25 uM in presence of 14C-labeled isoleucine and acetyl-CoA by liquid scintillation counting method; assay type: ADME, subcellular; method in brief: as §2
[13] = Stability of compound in Escherichia coli BL21 (DE3) pLysS S30 extract assessed as compound degradation at 0.25 uM in presence of 14C-labeled isoleucine and acetyl-CoA by liquid scintillation counting method; assay type: ADME, subcellular
[14] = biological target: Isoleucine--tRNA ligase (Escherichia coli K-12) (UniProt P00956); test: Inhibition of ileRS in Escherichia coli BL21 (DE3) pLysS S30 extract over expressing YhhY incubated for 5 mins in presence of 14C-labeled isoleucine and acetyl-CoA by liquid scintillation counting method
[15] = biological target: Isoleucine--tRNA ligase (Escherichia coli K-12) (UniProt P00956); test: Inhibition of ileRS in Escherichia coli BL21 (DE3) pLysS S30 extract over expressing YhhY incubated for 60 mins in presence of 14C-labeled isoleucine and acetyl-CoA by liquid scintillation counting method
[16] = biological target: Leucine--tRNA ligase (Escherichia coli (strain K12)) (UniProt P07813); test: Inhibition of leuRS in Escherichia coli BL21 (DE3) pLysS S30 extract over expressing YhhY incubated for 5 mins in presence of 14C-labeled leucine by liquid scintillation counting method
Chain of Leucine--tRNA ligase (Escherichia coli (strain K12)) (P07813 whole entry): as the sequence (P07813 whole entry) above

[17] = biological target: Leucine--tRNA ligase (Escherichia coli (strain K12)) (UniProt P07813); test: Inhibition of leuRS in Escherichia coli BL21 (DE3) pLysS S30 extract over expressing YhhY incubated for 60 mins in presence of 14C-labeled leucine by liquid scintillation counting method

| Compound | Ki (Leucine--tRNA ligase) [nM] | Ki (Tyrosine--tRNA ligase) [nM] | Activity [1] | inhibition [2] | inhibition [3] | inhibition [4] | inhibition [5] | inhibition [6] | inhibition [7] | inhibition [8] | Ki (Isoleucine--tRNA ligase) [nM] | Activity [9] [%] | Stability [10] | Stability [11] | Stability [12] | Stability [13] | inhibition [14] | inhibition [15] | inhibition [16] | inhibition [17] |
| --- | --- | --- | --- | --- | --- | --- | --- | --- | --- | --- | --- | --- | --- | --- | --- | --- | --- | --- | --- | --- |
| CC(C)C[C@H](N)C(=O)NS(=O)(=O)OC[C@H]1O[C@@H](n2ccc(=O)n(C)c2=O)[C@H](O)[C@@H]1O | 29.5 |  |  |  |  |  |  |  |  |  |  |  |  |  |  |  |  |  |  |  |
| N[C@@H](Cc1ccc(O)cc1)C(=O)NS(=O)(=O)OC[C@H]1O[C@@H](n2ccc(=O)[nH]c2=O)[C@H](O)[C@@H]1O |  | 43.4 | 37 to 62% | Active | Active | Active | Active | Active | Active |  |  |  |  |  |  |  |  |  |  |  |
| CC(C)C[C@H](N)C(=O)NS(=O)(=O)OC[C@H]1O[C@@H](n2ccc(=O)[nH]c2=O)[C@H](O)[C@@H]1O | 20.8 |  |  | Active | Active | Active | Active |  |  | inactive |  |  |  |  |  |  |  |  |  |  |
| CC[C@H](C)[C@H](N)C(=O)NS(=O)(=O)OC[C@H]1O[C@@H](n2ccc(=O)[nH]c2=O)[C@H](O)[C@@H]1O |  |  |  | Active | Active | Active | Active |  |  | inactive | 55 | 5 to 14 | Stable | Stable | Stable | Stable | Active | inactive | Active | inactive |
| CC[C@H](C)[C@H](N)C(=O)NS(=O)(=O)OC[C@H]1O[C@@H](n2ccc(=O)n(C)c2=O)[C@H](O)[C@@H]1O |  |  |  |  |  |  |  |  |  |  | 1040 | 17 to 34 | Stable | Stable |  |  |  |  |  |  |
| CC[C@H](C)[C@H](N)C(=O)NS(=O)(=O)OC[C@H]1O[C@@H](n2ccc(N)nc2=O)[C@H](O)[C@@H]1O |  |  |  | Active | Active | Active | Active |  |  | inactive | 17.2 | 5 to 14 | Stable | Stable |  |  | Active | inactive | Active | inactive |
| CC(C)C[C@H](N)C(=O)NS(=O)(=O)OC[C@H]1O[C@@H](n2cnc3c(N)ncnc32)[C@H](O)[C@@H]1O |  |  |  | Active | Active | Active | Active |  |  | inactive |  |  |  |  |  |  |  |  |  |  |
| Nc1ccn([C@@H]2O[C@H](COS(=O)(=O)NC(=O)[C@@H](N)Cc3ccc(O)cc3)[C@@H](O)[C@H]2O)c(=O)n1 |  | 1480 | inactive | Active | Active | Active | Active | inactive |  |  |  |  |  |  |  |  |  |  |  |  |
| Nc1ncnc2c1ncn2[C@@H]1O[C@H](COS(=O)(=O)NC(=O)[C@@H](N)Cc2ccc(O)cc2)[C@@H](O)[C@H]1O |  |  | 0.05 to 1.8% | Active | Active | Active | Active | Active | Active |  |  |  |  |  |  |  |  |  |  |  |
| CC[C@H](C)[C@H](N)C(=O)NS(=O)(=O)OC[C@H]1O[C@@H](n2cnc3c(N)ncnc32)[C@H](O)[C@@H]1O |  |  |  | Active | Active | Active | Active |  |  | inactive |  | 0.05 to 1.8 | Stable | Stable | Stable | Stable | Active | inactive | Active | Active |
| Cn1c(=O)ccn([C@@H]2O[C@H](COS(=O)(=O)NC(=O)[C@@H](N)Cc3ccc(O)cc3)[C@@H](O)[C@H]2O)c1=O |  | 149 | 37 to 62% |  |  |  |  |  |  |  |  |  |  |  |  |  |  |  |  |  |
| CC(C)C[C@H](N)C(=O)NS(=O)(=O)OC[C@H]1O[C@@H](n2ccc(N)nc2=O)[C@H](O)[C@@H]1O | 9.8 |  |  | Active | Active | Active | Active |  |  | inactive |  |  |  |  |  |  |  |  |  |  |
